Measured values from different studies.
Compare with care: the assays were run in different laboratories.
Target: Dual specificity protein kinase CLK2 (CLK2, Homo sapiens, UniProt P49760)

CCC1(CC)NC(=O)c2c(c3ccc(Cl)c(Cl)c3n2C)C1C#N (stereo not shown)
ΔTm (thermal stability; DSF; 10 µM): 1.3 °C

CN(C)C1CCN(CC#Cc2nn(C3CCCC3)c3nc(NCc4ccccc4)ncc23)C1 (stereo not shown)
inhibition (enzyme activity; inhibitor; FRET; 1 µM): 11%

CC(C)(O)[C@H]1CC[C@H](Nc2ccc3ncc(-c4cccc(C(F)(F)F)c4)n3n2)CC1
remaining activity (enzyme activity; inhibitor; 1 µM): 15.8%

O=C(NCc1ncc(C(F)(F)F)cc1Cl)c1ccc2c(c1)C1(CCS(=O)(=O)CC1)[C@@H](C1CC1)N2S(=O)(=O)c1ccc(F)cc1
remaining binding (cell-free assay; competition with immobilised ligand; 1 µM): 82%

Cn1c2c(c3ccc(Cl)c(Cl)c31)C(C#N)C1(CCN(C(=O)OC(C)(C)C)CC1)NC2=O (racemic)
ΔTm (thermal stability; DSF; 10 µM): -0.3 °C

COc1ccc2c(O[C@@H]3C[C@H]4C(=O)N[C@]5(C(=O)O)CC5/C=C\CCCCC[C@H](NC(=O)OC5CCCC5)C(=O)N4C3)cc(-c3csc(NC(=O)C(C)C)n3)nc2c1C (stereo partly shown)
remaining binding (cell-free assay; competition with immobilised ligand; 1 µM): 100%

Cc1ccc(NC(=O)c2ccc(CN3CCN(C)CC3)cc2)cc1Nc1nc(-c2cccnc2)cs1
remaining signal (cell-free assay; 0.5 µM): 86%

CN([C@@H]1CCc2c(CC(=O)O)c3cc(S(C)(=O)=O)ccc3n2C1)S(=O)(=O)c1ccc(F)cc1
remaining binding (cell-free assay; competition with immobilised ligand; 1 µM): 100%

Cn1cnc(Br)c1C1=CN(c2ncnc3[nH]cnc23)CCS1
inhibition (enzyme activity; inhibitor; radiometric; 50 nM): 46.1%

CC(C)(C)c1nc2c(s1)c1nc(N)ncc1c1ccc(NS(=O)(=O)c3c(F)cccc3F)c(F)c12
remaining activity (enzyme activity; inhibitor; radiometric; 1 µM): 90%

Nc1ncnc2occ(-c3ccc(NC(=O)Nc4cc(C(F)(F)F)ccc4F)cc3)c12
remaining signal (cell-free assay; inhibitor; 20 µM): 23%

COc1ccc2cc(OCC3(C(=O)O)CN(C(=O)c4ccc(F)cc4)C3)ccc2c1
remaining binding (cell-free assay; competition with immobilised ligand; 1 µM): 100%

Cc1cc(NC(=O)c2cccc3cc(-c4cccc5[nH]nc(N)c45)ccc23)ccc1F
activity vs control (enzyme activity; inhibitor; 0.1 µM): 95%

COc1cc(Nc2cnc(C#N)c(O[C@H](C)CN(C)C)n2)ncc1-c1cnn(C)c1
remaining activity (enzyme activity; inhibitor; radiometric; 1 µM): 95%

Cc1sc(C(=O)NC2COC2)cc1-n1cc(NC(=O)Nc2c(F)cccc2Cl)cn1
remaining activity (enzyme activity; inhibitor; 10 µM): 100%

COc1cccc2c(NCc3ccccc3)nc(-n3c(N)nc4ccccc43)nc12
inhibition (target engagement in cells; inhibitor; chemoproteomics; 20 mM): -12.9%

COc1cc(-c2cn(C3CCc4c(F)cccc4N(CC(F)(F)F)C3=O)nn2)ccc1-n1cnc(C)c1 (stereo not shown)
remaining binding (cell-free assay; competition with immobilised ligand; 1 µM): 100%

FC(F)(F)Oc1cccc(-c2cnc3ccc(-c4ccncc4)nn23)c1
activity vs control (enzyme activity; inhibitor; radiometric; 1 µM): 0.675%

FC(F)c1nc2ccccc2n1-c1nc(N2CCOCC2)nc(N2CCOCC2)n1
remaining activity (enzyme activity; inhibitor; 10 µM): 85%

O=C1Nc2ccc(Cl)cc2C1=Cc1cc(Cl)c(O)c(Cl)c1
remaining signal (cell-free assay; 0.5 µM): 95.5%

CCN1CCC2(CC1)NC(=O)c1c(c3ccc(Cl)c(Cl)c3n1C)C2C#N (racemic)
ΔTm (thermal stability; DSF; 10 µM): 1.4 °C

CN1CC(Oc2cnc(C#N)cc2-c2ccn3nc(NC(=O)C4CC4)cc3c2)C1
inhibition (enzyme activity; inhibitor; 1 µM): 1%

CCCOc1ccc([C@@H]2[C@@H](C(=O)O)[C@H](c3ccc4c(c3)OCO4)CN2CC(=O)Nc2c(CC)cccc2CC)cc1
remaining binding (cell-free assay; competition with immobilised ligand; 1 µM): 100%

CC/C(=N\NC(=O)NCc1cccc(O)c1)c1ccc(O)c(C)c1O
inhibition (enzyme activity; inhibitor; 0.1 µM): 1.6%

CCCOc1ccc(OC)c(F)c1C(=O)c1ccc(C(=O)N[C@@H]2CNC[C@H]2NC(=O)c2ccc3[nH]ncc3c2)cc1
remaining activity (enzyme activity; inhibitor; 10 µM): 36%

N#CCCc1ccc2c(c1)-c1[nH]c3ccc([N+](=O)[O-])cc3c1CC(=O)N2
remaining signal (cell-free assay; 0.5 µM): 104%

CCCS(=O)(=O)Nc1ccc(F)c(C(=O)c2c[nH]c3ncc(-c4ccc(Cl)cc4)cc23)c1F
inhibition (enzyme activity; inhibitor; 1 µM): < 10%

COc1cc2ncnc(Nc3ccc(Oc4ccccc4)c(C)c3C)c2cc1OC
inhibition (enzyme activity; inhibitor; 1 µM): 3%

Cn1c2c(c3ccc(Cl)c(Cl)c31)C(C#N)C(C)(C)NC2=O (stereo not shown)
ΔTm (thermal stability; DSF; 10 µM): 3.2 °C

CS(=O)(=O)Nc1cccc(-c2csc(NC(=O)CSc3nc4nccnc4c(=O)n3CCc3ccccc3)n2)c1
inhibition (enzyme activity; inhibitor; 10 µM): 11%

CC(=O)Nc1c(C(C)=O)c(=O)n(C)c2nc(-c3ccc(Cl)cc3Cl)c(-c3ccc(Cl)cc3)cc12
remaining binding (cell-free assay; competition with immobilised ligand; 1 µM): 100%

CC(C1CC1)n1cnc2c(NCc3cccc(C(F)(F)F)c3)nc(NCCN(C)C)nc21 (stereo not shown)
inhibition (enzyme activity; inhibitor; 5 µM): > 50%

c1ccc(CNc2nc(N3CCOc4ccccc43)nc3c2CCCC3)cc1
inhibition (target engagement in cells; inhibitor; chemoproteomics; 20 mM): -5.9%

CS(=O)(=O)N1CCCC(NC(=O)[C@H](CCC2CCCCC2)NC(=O)c2ccc(CNC(=O)c3cnc4ccccn34)cc2)C1 (stereo partly shown)
remaining binding (cell-free assay; competition with immobilised ligand; 0.1 µM): 98%

COc1cc2ncnc(Nc3ccc(F)c(Cl)c3)c2cc1OCCCN1CCOCC1
remaining signal (cell-free assay; 0.5 µM): 94.8%

Cn1c2c(c3ccc(Cl)c(Cl)c31)C(C#N)C1(CCCC1)NC2=O (stereo not shown)
ΔTm (thermal stability; DSF; 10 µM): 1.7 °C

Cn1cncc1C1=CN(c2ncnc3[nH]cnc23)CCS1
inhibition (enzyme activity; inhibitor; radiometric; 2 µM): 97.8%
